The source made the active and inactive calls.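 Rule for the calls: active = compounds lowering cell ATP signal with fitted IC50 at most twice the highest tested dose; inconclusive = flat fit with 30 to 70% signal loss, or poor fit; inactive = the rest.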

System in the first assay: not listed separately
As to the kind of experiment: HeLa cell cytotoxicity, dose response, cytotoxicity control for pyoverdine inhibitor project, CellTiter-Glo luminescence, dry powder samples (AID 623950). As to conditions: HeLa viability, CellTiter-Glo ATP luminescence; at 50 µM (top of the series). Put shortly:
(§1)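 Test system: HeLa cells | Amount: 2,500 cells per well | Buffer or medium: Phenol red-free DMEM with 10% fetal bovine serum | Compound: Threefold compound dilution series | Incubation: Cell growth 24 h at 37 °C, then 48 h compound exposure | Detection: CellTiter-Glo luminescence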
As for `N#CC(c1ccc(C(F)(F)F)cc1)c1cccc(Cl)n1` (stereo not drawn), the activity change, negative = toxicity was -3.15% (inactive).

On to `CCCCC(C#N)c1ccc(C(F)(F)F)cc1` (stereo not drawn), for which the activity change, negative = toxicity was 4.97% (inactive). Regarding `CCCCC(C#N)c1ccc(Cl)cc1Cl` (stereo not drawn), the activity change, negative = toxicity was 0.128% (inactive). The same measure, in the same setting: under `N#CC(c1ccc(Cl)cc1)c1ccc(Cl)cn1` (stereo not drawn) stands -2.34% (inactive). Consider `COc1cccc(C(C#N)c2ccc(F)cc2)n1` (stereo not drawn), for which the activity change, negative = toxicity is -7.47% (inactive). For the molecule `N#CC(c1ccc(C(F)(F)F)c(Cl)n1)c1ccccc1OC(F)(F)F` (stereo not drawn), the activity change, negative = toxicity was -4.77% (inactive).

`N#CC(c1cccc(Cl)n1)c1ccc(Cl)cc1F` (stereo not drawn): the activity change, negative = toxicity is -3.91% (inactive). In the case of `N#Cc1cccc(C(C#N)c2ccc(Cl)cc2Cl)n1` (stereo not drawn), the activity change, negative = toxicity is 7.33% (inactive). As for `Cc1ccc(C(C#N)c2ccc(Cl)cc2)nc1` (stereo not drawn), the activity change, negative = toxicity was 4.52% (inactive). On to `CCCCC(C#N)c1ccc(Cl)cc1` (stereo not drawn), for which the activity change, negative = toxicity is 1.19% (inactive).

Regarding `N#CC(c1ccc(Cl)cc1)c1ncccc1Cl` (stereo not drawn), the activity change, negative = toxicity was -0.68% (inactive). Take `Cc1cccc(C(C#N)c2ccc(Cl)cc2)n1` (stereo not drawn): the activity change, negative = toxicity was -4.38% (inactive). As to `N#CC(CC1CC1)c1ccc(Cl)cc1` (stereo not drawn), the activity change, negative = toxicity was 4.91% (inactive).

With `N#Cc1cccc(C(C#N)c2ccc(Cl)cc2)n1` (stereo not drawn), the activity change, negative = toxicity is -0.235% (inactive). As to `N#CC(c1ccc(F)cc1)c1cccc(C(F)(F)F)n1` (stereo not drawn), the activity change, negative = toxicity was 4.89% (inactive). Consider `Cc1ccc(C(C#N)c2ccccc2OC(F)(F)F)nc1C#N` (stereo not drawn), for which the activity change, negative = toxicity was -0.14% (inactive).

As for `N#CC(c1cccc(C(F)(F)F)n1)c1ccc(Cl)cc1F` (stereo not drawn), the activity change, negative = toxicity is -5.15% (inactive). For `N#Cc1cccc(C(C#N)c2ccc(Cl)cc2F)n1` (stereo not drawn), the activity change, negative = toxicity was 4.41% (inactive). Regarding `N#CC(c1ccc(Cl)cc1Cl)c1ncccc1Cl` (stereo not drawn), the activity change, negative = toxicity was -10.4% (inactive). With `N#CC(c1cccc(C(F)(F)F)n1)c1ccccc1OC(F)(F)F` (stereo not drawn), the activity change, negative = toxicity is 6.21% (inactive). As to `CCCCC(C#N)c1ccc(F)cc1` (stereo not drawn), the activity change, negative = toxicity is 4.15% (inactive). On the same count and under the same terms, under `CCCCC(C#N)c1ccc(Cl)cc1F` (stereo not drawn) stands -1.43% (inactive); under `N#CC(c1ccc(Cl)cc1)c1cccc(C(F)(F)F)n1` (stereo not drawn), -8.05% (inactive). Take `N#CC(c1ccc(Cl)cc1)c1ccc(C(F)(F)F)cn1` (stereo not drawn): the activity change, negative = toxicity was -0.58% (inactive). For `N#Cc1cccc(C(C#N)c2ccccc2OC(F)(F)F)n1` (stereo not drawn), the activity change, negative = toxicity is -3.3% (inactive). Still for that read-out and setting: under `CCCC(C#N)c1ccc(Cl)cc1` (stereo not drawn) stands 2.14% (inactive); under `Cc1ccc(C(C#N)c2ccc(F)cc2)nc1C#N` (stereo not drawn), -12.8% (inactive). Regarding `CC(C#N)(c1ccc(Cl)cc1)c1ccc(C(F)(F)F)cn1` (stereo not drawn), the activity change, negative = toxicity was -9.2% (inactive). Regarding `CCCCC(C#N)c1ccccc1OC(F)(F)F` (stereo not drawn), the activity change, negative = toxicity is 8.75% (inactive). Regarding `CC(C)CC(C#N)c1ccc(Cl)cc1` (stereo not drawn), the activity change, negative = toxicity was -0.673% (inactive).

`N#CC(c1cccc(Cl)n1)c1ccccc1OC(F)(F)F` (stereo not drawn): the activity change, negative = toxicity was -11% (inactive).

The subject of a further assay is HeLa viability, CellTiter-Glo ATP luminescence. Described as above.
Conditions: not given
In outline: as §1
On to `N#CC(c1cccc(Cl)n1)c1ccc(Cl)cc1Cl` (stereo not drawn), for which the IC50 was > 100 µM (inactive). `Cc1ccc(C(C#N)c2ccc(Cl)cc2)nc1C#N` (stereo not drawn): the IC50 is > 100 µM (inactive). For `N#CC(c1ccc(C(F)(F)F)cc1)c1ccc(C(F)(F)F)c(Cl)n1` (stereo not drawn), the IC50 is 38.1 µM. Turning to `N#CC(c1ccc(F)cc1)c1ccc(C(F)(F)F)c(Cl)n1` (stereo not drawn), the IC50 is 35.7 µM.

As for `N#CC(c1ccc(C(F)(F)F)c(Cl)n1)c1ccc(Cl)cc1F` (stereo not drawn), the IC50 is 48.4 µM. On to `N#CC(c1ccc(C(F)(F)F)cc1)c1cccc(C(F)(F)F)n1` (stereo not drawn), for which the IC50 is > 100 µM (inactive). On the same count and under the same terms, under `N#CC(c1ccc(C(F)(F)F)c(Cl)n1)c1ccc(Cl)cc1Cl` (stereo not drawn) stands 26.7 µM.

As usually defined, the IC50 is the concentration at which inhibition is half-maximal.

These data come from PubChem BioAssay AID623950 (Broad Institute, 2012).
